Source: ChEMBL document CHEMBL1136943, “Nocathiacin analogs: Synthesis and antibacterial activity of novel water-soluble amides” (Bioorg Med Chem Lett, 2009)
Converted amounts (≈) assume the structure as drawn.

Assays:
[1] = target: T1, Type-2 angiotensin II receptor (Homo sapiens, UniProt P50052); experiment: Inhibition of AT2 receptor
T1 sequence (P50052 whole entry): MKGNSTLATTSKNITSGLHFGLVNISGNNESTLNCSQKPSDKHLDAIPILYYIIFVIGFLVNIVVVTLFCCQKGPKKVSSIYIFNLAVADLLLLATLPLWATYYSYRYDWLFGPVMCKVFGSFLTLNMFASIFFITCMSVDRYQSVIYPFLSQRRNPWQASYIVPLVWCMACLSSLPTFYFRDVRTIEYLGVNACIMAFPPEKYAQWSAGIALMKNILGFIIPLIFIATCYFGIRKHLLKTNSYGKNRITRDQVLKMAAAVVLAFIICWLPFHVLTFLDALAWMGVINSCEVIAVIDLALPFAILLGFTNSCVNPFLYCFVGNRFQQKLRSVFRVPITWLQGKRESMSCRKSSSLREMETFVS
How it was run: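 AT2 IC50 derived from four dose levels per compound, following a published protocol.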

Staphylococcus aureus [2] = experiment: Antibacterial activity against Staphylococcus aureus infected in mouse model assessed as reduction of >= 2 log 10 cfu kidney burden; assay type: functional
How it was run: (§1)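 Systemic S. aureus infection mouse model (SATOA). Compounds were given iv; […]. Kidney bacterial burden (cfu) was compared with untreated control. ED99 is the dose giving a reduction of at least 2 log10 cfu in kidney burden.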

Staphylococcus aureus [3] = experiment: Antibacterial activity against Staphylococcus aureus MB2865 in liquid culture by turbidity method; assay type: functional
How it was run: (§2)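 MIC is the lowest concentration giving 100% inhibition of bacterial growth in liquid culture, read by turbidity.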

Streptococcus pneumoniae = experiment: Antibacterial activity against Streptococcus pneumoniae CL2883 in liquid culture by turbidity method; assay type: functional; how it was run: as §2
Enterococcus faecalis [4] = experiment: Antibacterial activity against Enterococcus faecalis C21560 in liquid culture by turbidity method; assay type: functional; how it was run: as §2
Enterococcus faecalis [5] = experiment: Antibacterial activity against Enterococcus faecalis; assay type: functional; how it was run: as §2
[6] = target: T2, Nuclear receptor subfamily 1 group I member 2 (Homo sapiens, UniProt O75469); experiment: Activity at human PXR
T2 sequence (O75469 whole entry): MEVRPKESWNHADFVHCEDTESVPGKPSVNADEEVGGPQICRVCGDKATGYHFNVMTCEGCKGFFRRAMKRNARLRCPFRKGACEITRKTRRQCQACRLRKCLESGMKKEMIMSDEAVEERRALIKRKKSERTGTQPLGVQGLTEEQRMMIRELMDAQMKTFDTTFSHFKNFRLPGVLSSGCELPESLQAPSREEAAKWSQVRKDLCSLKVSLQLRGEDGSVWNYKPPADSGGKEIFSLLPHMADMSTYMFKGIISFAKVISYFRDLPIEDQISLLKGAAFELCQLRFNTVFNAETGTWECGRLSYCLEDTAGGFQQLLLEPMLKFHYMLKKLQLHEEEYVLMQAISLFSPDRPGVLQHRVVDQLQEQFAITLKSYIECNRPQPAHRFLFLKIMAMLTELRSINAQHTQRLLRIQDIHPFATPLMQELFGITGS

Staphylococcus aureus [7] = experiment: Antibacterial activity against Staphylococcus aureus infected iv bid dosed mouse model assessed as reduction of colony forming unit in kidney; assay type: functional; how it was run: as §1
Cytochrome P450 2C9 = Cytochrome P450 2C9 (Homo sapiens, UniProt P11712); experiment: Inhibition of CYP2C9; assay type: ADME
Sequence of Cytochrome P450 2C9 (P11712 whole entry): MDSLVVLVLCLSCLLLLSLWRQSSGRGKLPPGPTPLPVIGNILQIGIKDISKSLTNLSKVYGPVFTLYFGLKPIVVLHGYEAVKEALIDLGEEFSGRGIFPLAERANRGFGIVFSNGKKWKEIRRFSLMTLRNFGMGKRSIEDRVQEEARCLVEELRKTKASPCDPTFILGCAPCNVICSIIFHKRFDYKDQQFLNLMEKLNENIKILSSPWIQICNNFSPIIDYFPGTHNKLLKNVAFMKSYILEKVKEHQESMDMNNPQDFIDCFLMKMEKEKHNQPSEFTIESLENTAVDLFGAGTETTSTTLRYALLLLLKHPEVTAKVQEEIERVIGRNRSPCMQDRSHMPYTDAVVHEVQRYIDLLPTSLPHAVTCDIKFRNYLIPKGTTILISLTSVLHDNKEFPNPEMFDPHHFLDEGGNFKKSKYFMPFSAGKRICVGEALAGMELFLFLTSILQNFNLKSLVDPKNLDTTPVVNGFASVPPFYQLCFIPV

Cytochrome P450 2D6 = Cytochrome P450 2D6 (Homo sapiens, UniProt P10635); experiment: Inhibition of CYP2D6; assay type: ADME
Sequence of Cytochrome P450 2D6 (P10635 whole entry): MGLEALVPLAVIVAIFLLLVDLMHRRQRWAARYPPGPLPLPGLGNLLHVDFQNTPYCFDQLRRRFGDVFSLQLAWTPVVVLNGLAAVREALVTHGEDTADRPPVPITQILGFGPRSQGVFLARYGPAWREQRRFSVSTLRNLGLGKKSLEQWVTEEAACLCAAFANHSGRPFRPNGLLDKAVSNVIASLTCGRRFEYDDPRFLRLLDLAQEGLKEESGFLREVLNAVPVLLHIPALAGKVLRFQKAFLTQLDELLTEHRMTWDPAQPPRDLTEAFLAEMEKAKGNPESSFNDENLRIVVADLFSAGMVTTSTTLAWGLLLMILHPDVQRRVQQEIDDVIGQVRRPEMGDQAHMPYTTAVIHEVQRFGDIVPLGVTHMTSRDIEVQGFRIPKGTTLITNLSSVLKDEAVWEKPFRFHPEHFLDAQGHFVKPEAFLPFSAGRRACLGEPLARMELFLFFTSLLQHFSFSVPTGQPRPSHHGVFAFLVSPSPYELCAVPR

[8] = Terminal half life in monkey at 1 mg/kg, iv; assay type: ADME, organism-based, Macaca mulatta; set-up: dose 1 mg/kg, route intravenous; conditions: rhesus monkey, in vivo, read-out: beta t1/2 (converted)
How it was run: (§3)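 Single iv dose of 1 mg/kg in EtOH/PEG400/H2O (10:15:75). Clearance was measured in plasma, with steady-state volume of distribution and terminal half-life derived.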

[9] = Plasma clearance in monkey at 1 mg/kg, iv; assay type: ADME, organism-based, Macaca mulatta; set-up: dose 1 mg/kg, route intravenous; conditions: rhesus monkey; how it was run: as §3
[10] = Volume of distribution in steady state in mouse at 1 mg/kg, iv; assay type: ADME, organism-based; set-up: dose 1 mg/kg, route intravenous; conditions: in vivo, read-out: Vdss; how it was run: as §3
[11] = Volume of distribution in steady state in rat at 1 mg/kg, iv; assay type: ADME, organism-based; set-up: dose 1 mg/kg, route intravenous; conditions: in vivo, read-out: Vdss; how it was run: as §3
[12] = Terminal half life in dog at 1 mg/kg, iv; assay type: ADME, organism-based, Canis lupus familiaris; set-up: dose 1 mg/kg, route intravenous; conditions: in vivo, read-out: beta t1/2 (converted); how it was run: as §3
Staphylococcus aureus [13] = experiment: Antibacterial activity against methicillin-resistant Staphylococcus aureus; assay type: functional
How it was run: (§4)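 MIC taken as the lowest concentration giving 100% inhibition of bacterial growth in liquid culture, judged by turbidity.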

[14] = Plasma clearance in rat at 1 mg/kg, iv; assay type: ADME, organism-based; set-up: dose 1 mg/kg, route intravenous; how it was run: as §3
Cytochrome P450 1A2 = target: T3, Cytochrome P450 1A2 (Homo sapiens, UniProt P05177); experiment: Inhibition of CYP1A2; assay type: ADME
T3 sequence (P05177 whole entry): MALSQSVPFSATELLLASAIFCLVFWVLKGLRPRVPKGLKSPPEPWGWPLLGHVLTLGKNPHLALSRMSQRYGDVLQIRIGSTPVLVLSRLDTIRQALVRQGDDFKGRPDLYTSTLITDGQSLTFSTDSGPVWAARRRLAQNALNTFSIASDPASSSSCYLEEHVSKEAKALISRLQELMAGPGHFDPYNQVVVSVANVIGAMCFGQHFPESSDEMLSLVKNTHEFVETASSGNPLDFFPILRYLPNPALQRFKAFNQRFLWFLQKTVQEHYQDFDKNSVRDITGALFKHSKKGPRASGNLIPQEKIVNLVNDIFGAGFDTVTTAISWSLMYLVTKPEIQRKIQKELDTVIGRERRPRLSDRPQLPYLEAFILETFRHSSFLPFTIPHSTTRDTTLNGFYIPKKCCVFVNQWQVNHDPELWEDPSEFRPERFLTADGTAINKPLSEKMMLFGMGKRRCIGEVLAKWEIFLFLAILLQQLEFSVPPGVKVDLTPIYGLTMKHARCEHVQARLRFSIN

Cytochrome P450 3A4 = Cytochrome P450 3A4 (Homo sapiens, UniProt P08684); experiment: Inhibition of CYP3A4; assay type: ADME
Sequence of Cytochrome P450 3A4 (P08684 whole entry): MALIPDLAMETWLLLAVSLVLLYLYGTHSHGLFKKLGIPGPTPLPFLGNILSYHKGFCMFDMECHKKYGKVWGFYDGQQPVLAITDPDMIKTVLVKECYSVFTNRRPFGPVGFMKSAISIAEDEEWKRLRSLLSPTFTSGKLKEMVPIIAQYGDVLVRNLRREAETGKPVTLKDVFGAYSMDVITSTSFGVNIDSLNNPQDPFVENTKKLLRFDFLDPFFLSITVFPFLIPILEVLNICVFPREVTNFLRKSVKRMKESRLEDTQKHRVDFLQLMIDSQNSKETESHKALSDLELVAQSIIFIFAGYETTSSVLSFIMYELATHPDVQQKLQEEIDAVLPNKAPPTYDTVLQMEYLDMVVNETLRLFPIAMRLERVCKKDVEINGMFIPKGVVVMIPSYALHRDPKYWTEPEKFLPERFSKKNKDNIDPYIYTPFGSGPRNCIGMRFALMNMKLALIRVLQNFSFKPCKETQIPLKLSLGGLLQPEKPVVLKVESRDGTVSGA

[15] = Volume of distribution in steady state in dog at 1 mg/kg, iv; assay type: ADME, organism-based, Canis lupus familiaris; set-up: dose 1 mg/kg, route intravenous; conditions: in vivo, read-out: Vdss; how it was run: as §3
[16] = Terminal half life in rat at 1 mg/kg, iv; assay type: ADME, organism-based; set-up: dose 1 mg/kg, route intravenous; conditions: in vivo, read-out: beta t1/2 (converted); how it was run: as §3
Cytochrome P450 2C19 = Cytochrome P450 2C19 (Homo sapiens, UniProt P33261); experiment: Inhibition of CYP2C19; assay type: ADME
Sequence of Cytochrome P450 2C19 (P33261 whole entry): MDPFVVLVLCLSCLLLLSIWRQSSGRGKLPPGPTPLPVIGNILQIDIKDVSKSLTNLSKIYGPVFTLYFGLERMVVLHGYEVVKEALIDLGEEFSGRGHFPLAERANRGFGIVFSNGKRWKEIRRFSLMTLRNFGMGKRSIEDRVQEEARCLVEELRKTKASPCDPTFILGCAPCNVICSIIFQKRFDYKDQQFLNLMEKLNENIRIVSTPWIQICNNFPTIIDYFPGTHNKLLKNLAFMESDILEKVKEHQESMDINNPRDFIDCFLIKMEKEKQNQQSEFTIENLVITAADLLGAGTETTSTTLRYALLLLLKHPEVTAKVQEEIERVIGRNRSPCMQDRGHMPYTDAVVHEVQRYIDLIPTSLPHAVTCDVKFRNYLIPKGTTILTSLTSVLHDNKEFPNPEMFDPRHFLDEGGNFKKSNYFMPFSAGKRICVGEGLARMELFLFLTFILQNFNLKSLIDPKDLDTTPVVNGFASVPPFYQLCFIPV

Cytochrome P450 2C8 = target: T4, Cytochrome P450 2C8 (Homo sapiens, UniProt P10632); experiment: Inhibition of CYP2C8; assay type: ADME
T4 sequence (P10632 whole entry): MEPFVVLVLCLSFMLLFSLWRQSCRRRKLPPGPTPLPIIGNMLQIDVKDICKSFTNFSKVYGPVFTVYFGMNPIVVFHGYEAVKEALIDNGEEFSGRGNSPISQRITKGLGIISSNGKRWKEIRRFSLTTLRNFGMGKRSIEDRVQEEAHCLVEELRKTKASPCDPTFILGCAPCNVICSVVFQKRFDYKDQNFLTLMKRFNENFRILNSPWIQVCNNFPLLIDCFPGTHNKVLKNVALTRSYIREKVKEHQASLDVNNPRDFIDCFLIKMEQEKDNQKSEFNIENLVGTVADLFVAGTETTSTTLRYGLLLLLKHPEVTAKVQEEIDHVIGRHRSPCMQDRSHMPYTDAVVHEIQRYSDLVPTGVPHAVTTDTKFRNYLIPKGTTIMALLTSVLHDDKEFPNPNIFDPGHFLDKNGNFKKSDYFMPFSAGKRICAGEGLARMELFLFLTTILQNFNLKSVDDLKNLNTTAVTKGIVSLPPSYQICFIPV

[17] = Plasma clearance in dog at 1 mg/kg, iv; assay type: ADME, organism-based, Canis lupus familiaris; set-up: dose 1 mg/kg, route intravenous; how it was run: as §3
Staphylococcus aureus [18] = experiment: Antibacterial activity against methicillin-resistant Staphylococcus aureus COL infected mouse thigh model assessed as reduction of bacterial load at 1 mg/kg, iv, bid after 24 hrs; assay type: functional
How it was run: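 Mouse MRSA COL thigh infection, 4 mice per group. Test article given intravenously, 0.2 ml, twice daily. Thighs harvested aseptically 24 h after challenge. Bacterial load compared with untreated controls as log reduction over 24 h.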

[19] = Terminal half life in mouse at 1 mg/kg, iv; assay type: ADME, organism-based; set-up: dose 1 mg/kg, route intravenous; conditions: in vivo, read-out: beta t1/2 (converted); how it was run: as §3
Enterococcus = experiment: Antibacterial activity against vancomycin-resistant Enterococcus; assay type: functional; how it was run: as §4
[20] = Volume of distribution in steady state in monkey at 1 mg/kg, iv; assay type: ADME, organism-based, Macaca mulatta; set-up: dose 1 mg/kg, route intravenous; conditions: rhesus monkey, in vivo, read-out: Vdss; how it was run: as §3

## CO/C(C)=C1/NC(=O)[C@H]([C@@H](C)O)NC(=O)c2csc(n2)-c2cc(O)c(-c3nc(C(=O)NCCNC(=O)CN4CCOCC4)cs3)nc2-c2csc(n2)[C@@H]2COC(=O)c3c4c5c(cccc5n3O)COC(=O)[C@@H](O[C@H]3C[C@](C)(O)[C@H](N(C)C)[C@H](C)O3)[C@@H](OC4)[C@H](NC(=O)c3csc1n3)c1nc(cs1)C(=O)N2
[1]
  IC50: 0.25 µM
Staphylococcus aureus [2]
  ED99: 0.05 mg/kg
Staphylococcus aureus [3]
  MIC: 0.0038 µg/mL (≈ 0.00247 µM)
Streptococcus pneumoniae
  MIC: 0.00048 µg/mL (≈ 0.000312 µM)
Enterococcus faecalis [4]
  MIC: 0.06 µg/mL (≈ 0.039 µM)

## CO/C(C)=C1/NC(=O)[C@H]([C@@H](C)O)NC(=O)c2csc(n2)-c2cc(O)c(-c3nc(C(=O)N4CCN(C)CC4)cs3)nc2-c2csc(n2)[C@@H]2COC(=O)c3c4c5c(cccc5n3O)COC(=O)[C@@H](O[C@H]3C[C@](C)(O)[C@H](N(C)C)[C@H](C)O3)[C@@H](OC4)[C@H](NC(=O)c3csc1n3)c1nc(cs1)C(=O)N2
[1]
  IC50: 0.102 µM
Staphylococcus aureus [2]
  ED99: 0.24 mg/kg
Staphylococcus aureus [3]
  MIC: 0.06 µg/mL (≈ 0.0413 µM)
Streptococcus pneumoniae
  MIC: 0.015 µg/mL (≈ 0.0103 µM)
Enterococcus faecalis [4]
  MIC: 0.06 µg/mL (≈ 0.0413 µM)

## C=C(NC(=O)c1csc(-c2nc3c(cc2O)-c2nc(cs2)C(=O)N[C@@H]([C@@H](C)O)C(=O)N/C(=C(\C)OC)c2nc(cs2)C(=O)N[C@@H]2c4nc(cs4)C(=O)N[C@@H](COC(=O)c4c5c6c(cccc6n4O)COC(=O)[C@@H](O[C@H]4C[C@](C)(O)[C@H](N(C)C)[C@H](C)O4)[C@H]2OC5)c2nc-3cs2)n1)C(N)=O [MJ347-81F4 A]
Enterococcus faecalis [5]
  MIC: 0.015 µg/mL (≈ 0.0104 µM)
Staphylococcus aureus [3]
  MIC: 0.007 µg/mL (≈ 0.00487 µM)
Streptococcus pneumoniae
  MIC: 0.002 µg/mL (≈ 0.00139 µM)
Enterococcus faecalis [4]
  MIC: 0.03 µg/mL (≈ 0.0209 µM)

## CO/C(C)=C1/NC(=O)[C@H]([C@@H](C)O)NC(=O)c2csc(n2)-c2cc(OC)c(-c3nc(C(=O)NCCCN4CCOCC4)cs3)nc2-c2csc(n2)[C@@H]2COC(=O)c3c4c5c(cccc5n3O)COC(=O)[C@@H](O[C@H]3C[C@](C)(O)[C@H](N(C)C)[C@H](C)O3)[C@@H](OC4)[C@H](NC(=O)c3csc1n3)c1nc(cs1)C(=O)N2
[6]
  Activity: Not Active
Staphylococcus aureus [7]
  ED99: 0.27 mg/kg
[1]
  IC50: 5.07 µM
Cytochrome P450 2C9
  IC50: ≥ 100 µM
Cytochrome P450 2D6
  IC50: ≥ 100 µM
[8]
  half-life: 6.5 h
[9]
  clearance: 15 mL/min/kg
[10]
  Vd: 18.7 L/kg
[11]
  Vd: 15.5 L/kg
[12]
  half-life: 5.4 h
Staphylococcus aureus [13]
  MIC: 0.00095 µg/mL (≈ 0.000629 µM)
[14]
  clearance: 51.3 mL/min/kg
Cytochrome P450 1A2
  IC50: ≥ 100 µM
Cytochrome P450 3A4
  IC50: ≥ 100 µM
[15]
  Vd: 3.3 L/kg
[16]
  half-life: 6.4 h
Cytochrome P450 2C19
  IC50: ≥ 100 µM
Staphylococcus aureus [3]
  MIC: 0.01 µg/mL (≈ 0.00662 µM)
Cytochrome P450 2C8
  IC50: 71 µM
[17]
  clearance: 15.6 mL/min/kg
Staphylococcus aureus [18]
  Activity: 1.22
[19]
  half-life: 5 h
Enterococcus
  MIC: 0.06 µg/mL (≈ 0.0397 µM)
[20]
  Vd: 1.2 L/kg

## CO/C(C)=C1/NC(=O)[C@H]([C@@H](C)O)NC(=O)c2csc(n2)-c2cc(O)c(-c3nc(C(=O)O)cs3)nc2-c2csc(n2)[C@@H]2COC(=O)c3c4c5c(cccc5n3O)COC(=O)[C@@H](O[C@H]3C[C@](C)(O)[C@H](N(C)C)[C@H](C)O3)[C@@H](OC4)[C@H](NC(=O)c3csc1n3)c1nc(cs1)C(=O)N2 [NOCATHIACIN ACID]
[1]
  IC50: 1.12 µM
Staphylococcus aureus [3]
  MIC: 8 µg/mL (≈ 5.84 µM)
Streptococcus pneumoniae
  MIC: 2 µg/mL (≈ 1.46 µM)
Enterococcus faecalis [4]
  MIC: > 8 µg/mL
